Publication PMC5599134 (Structure (London, England : 1993), 2017)
Each block holds one molecule with its values, some of them ahead of it. Ends that are not written are not given here.

Columns and labels:
[1] = molecular target: Snap25b-C4A (cysteine-less mutant), full length (human) (UniProt P60880); test: ITC
[2] = molecular target: Snap25b_(111–120) peptide (human); test: ITC
ANK17 domain of DHHC17 = molecular target: T1, ANK17 domain of DHHC17 (Homo sapiens, UniProt Q8IUH5); test: ITC titration of ANK17-WT with Snap25b species; format: binding; details: for effect of alanine mutation in Snap25b on binding to ANK17 (in words): ITC, ANK17-WT titrated into Snap25b mutants, 25°C, 1X PBS 1 mM DTT
T1 sequence (Q8IUH5 50-288): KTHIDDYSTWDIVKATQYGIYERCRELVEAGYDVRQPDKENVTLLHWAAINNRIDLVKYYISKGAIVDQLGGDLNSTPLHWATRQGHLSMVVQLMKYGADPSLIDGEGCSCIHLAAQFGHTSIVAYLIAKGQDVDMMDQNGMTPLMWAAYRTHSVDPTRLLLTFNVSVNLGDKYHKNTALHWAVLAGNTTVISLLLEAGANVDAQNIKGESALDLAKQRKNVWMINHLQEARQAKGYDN

Snap25b [3] = format: cell-based, human; details: HEK-293T, 100 μM 17-ODYA, 4 h, 37°C; Rhodamine-azide click; n=3
In short: (§1)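 HEK-293T cells (DMEM, 10% FBS, 37°C, 5% CO2) co-transfected with 2 μg GFP-DHHC17 (wild type or mutants) and 0.5 μg EGFP-Snap25b, cysteine-less C4A or empty vector, using PEI-max. At 24 h, cells given serum-free DMEM with 100 μM 17-ODYA for 4 h at 37°C, then lysed in dodecylmaltoside buffer. Click reaction with rhodamine azide/CuSO4/TCEP/TBTA for 1 h at room temperature. In-gel rhodamine fluorescence; anti-GFP and anti-Snap25b blots; bands quantitated.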

Snap25b-WT [4] = test: Co2+ affinity pull-down of GFP-Snap25b-WT by DHHC17 mutants in HEK-293T cells; format: cell-based, human; details: 24 h co-transfection, Co2+ (Talon) pull down, gel-densitometry
[5] = molecular target: Snap25b (Synaptosomal-associated protein 25), wild type, full length (human) (UniProt P60880); test: ITC
DHHC17 = test: Autoacylation of DHHC17 in 17-ODYA metabolic labeling; format: cell-based, human; details: HEK-293T, click chemistry
In short: as §1

Snap25b-WT [6] = test: In vitro palmitate transfer from NBD-palmitoyl-CoA to Snap25b; format: biochemical, human; details: both in absence and presence of purified Snap25b-WT
wild-type Htt = test: ITC titration of ANK17-W130A into MBP-Htt1–548; format: binding; details: titrated into MBP-Htt1–548, 25°C, 1X PBS 1 mM DTT
Snap25b-WT [7] = test: ITC titration of ANK17 mutants into full-length Snap25b-WT; format: binding, human; details: ANK17 mutants titrated into Snap25b-WT, 25°C, 1X PBS 1 mM DTT
[8] = Size exclusion chromatography; format: physicochemical; details: Superdex-200
In short: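 His-tagged protein expressed in E. coli BL21(DE3)-Gold and Ni-NTA purified. Spun at 21000 × g for 20 min at 4°C, then about 200 μL injected onto Superdex-200. Column buffer was 50mM Tris-HCl, 50mM NaCl, 5% glycerol, 1mM DTT for crystallization, or 1X PBS pH 7.4 with 1 mM DTT for ITC. Peak fractions pooled.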

Snap25b [9] = details: palmitoylated enzyme intermediate; ref Greaves et al., 2017; cited from earlier work

Kd [1]: 3 µM
Kd [2]: 11 µM
Molecule: ankyrin repeat domain of Human DHHC17 (ANK17), wild type (domain or fragment)

Molecule: GVVASQPARV [Snap25b111–120]
Kd (ANK17 domain of DHHC17): ~11 µM

Molecule: W130A: full length DHHC17 mutant W130A (GFP fusion)
S-acylation (palmitate transfer) of Snap25b (in words) (Snap25b [3]): severely reduced levels of palmitoylation
amount of Snap25b pulled down by DHHC17 mutant (in words) (Snap25b-WT [4]): largest decrease in affinity

Molecule: mutation to phenylalanine: full length DHHC17 with W130 mutated to phenylalanine
S-acylation (palmitate transfer) of Snap25b (in words) (Snap25b [3]): loss of function of W130A can be recovered

effect of alanine mutation in Snap25b on binding to ANK17 (in words) (ANK17 domain of DHHC17): largest reduction in binding affinity
Molecule: P117A: Snap25b alanine mutant P117A (GFP fusion in pull-down)
effect of alanine mutation in Snap25b on binding to ANK17 (in words) (ANK17 domain of DHHC17; listed as Snap25b-P117A): showed only marginal heat of binding and we could not obtain any fitting of the integrated heats

fold reduction of affinity against ANK17-WT [5]: 5 fold
Molecule: ANK17-Y67A (domain or fragment)

Molecule: DHHC17: full length human DHHC17 palmitoyltransferase (NP_056151)
S-acylation (palmitate transfer) of Snap25b (in words) (Snap25b [3]): readily transfers palmitate to Snap25b
autoacylation (in words) (DHHC17): did not detect any autoacylation
autopalmitoylation with or without Snap25b (in words) (Snap25b-WT [6]): does not appear to get autopalmitoylated to appreciable levels

effect of alanine mutation in Snap25b on binding to ANK17 (in words) (ANK17 domain of DHHC17): followed by the V113A and Q116A
Molecule: V113A: Snap25b alanine mutant V113A (GFP fusion in pull-down)

Molecule: N100A: full length DHHC17 mutant N100A (GFP fusion)
S-acylation (palmitate transfer) of Snap25b (in words) (Snap25b [3]): severely reduced levels of palmitoylation
amount of Snap25b pulled down by DHHC17 mutant (in words) (Snap25b-WT [4]): largest decrease in affinity

B1: DHHC17-C467S: mutation of the cysteine of DHHC domain to serine (protein, UniProt Q8IUH5 1-632, looked up, variant C467S)
Palmitoyltransferase ZDHHC17: MQREEGFNTKMADGPDEYDTEAGCVPLLHPEEIKPQSHYNHGYGEPLGRKTHIDDYSTWDIVKATQYGIYERCRELVEAGYDVRQPDKENVTLLHWAAINNRIDLVKYYISKGAIVDQLGGDLNSTPLHWATRQGHLSMVVQLMKYGADPSLIDGEGCSCIHLAAQFGHTSIVAYLIAKGQDVDMMDQNGMTPLMWAAYRTHSVDPTRLLLTFNVSVNLGDKYHKNTALHWAVLAGNTTVISLLLEAGANVDAQNIKGESALDLAKQRKNVWMINHLQEARQAKGYDNPSFLRKLKADKEFRQKVMLGTPFLVIWLVGFIADLNIDSWLIKGLMYGGVWATVQFLSKSFFDHSMHSALPLGIYLATKFWMYVTWFFWFWNDLNFLFIHLPFLANSVALFYNFGKSWKSDPGIIKATEEQKKKTIVELAETGSLDLSIFCSTCLIRKPVRSKHCGVCNRCIAKFDHHSPWVGNCVGAGNHRYFMGYLFFLLFMICWMIYGCISYWGLHCETTYTKDGFWTYITQIATCSPWMFWMFLNSVFHFMWVAVLLMCQMYQISCLGITTNERMNARRYKHFKVTTTSIESPFNHGCVRNIIDFFEFRCCGLFRPVIVDWTRQYTIEYDQISGSGYQLV
S-acylation (palmitate transfer) of Snap25b (in words) (Snap25b [3]): does not show any appreciable transfer

effect of alanine mutation in ANK17 on binding to full-length Snap25b (in words) (Snap25b-WT [7]): showed only heat of dilution
B2: ANK17-W130A: ANK17 with alanine substitution at position W130 (protein, UniProt Q8IUH5 50-288, looked up, variant W130A)
chain: KTHIDDYSTWDIVKATQYGIYERCRELVEAGYDVRQPDKENVTLLHWAAINNRIDLVKYYISKGAIVDQLGGDLNSTPLHAATRQGHLSMVVQLMKYGADPSLIDGEGCSCIHLAAQFGHTSIVAYLIAKGQDVDMMDQNGMTPLMWAAYRTHSVDPTRLLLTFNVSVNLGDKYHKNTALHWAVLAGNTTVISLLLEAGANVDAQNIKGESALDLAKQRKNVWMINHLQEARQAKGYDN
modifications: ankyrin repeat domain
binding of ANK17 mutant to wild-type Htt (in words) (wild-type Htt): no discernible signs of binding to wild-type Htt

B3: ANK17: cytoplasmic ankyrin repeat domain of human DHHC17, residues K50 to D288 (protein, UniProt Q8IUH5 50-288, looked up, fragment)
chain: KTHIDDYSTWDIVKATQYGIYERCRELVEAGYDVRQPDKENVTLLHWAAINNRIDLVKYYISKGAIVDQLGGDLNSTPLHWATRQGHLSMVVQLMKYGADPSLIDGEGCSCIHLAAQFGHTSIVAYLIAKGQDVDMMDQNGMTPLMWAAYRTHSVDPTRLLLTFNVSVNLGDKYHKNTALHWAVLAGNTTVISLLLEAGANVDAQNIKGESALDLAKQRKNVWMINHLQEARQAKGYDN
modifications: ankyrin repeat domain
size exclusion peak homogeneity (in words) [8]: homogenous and monodisperse peaks

B4: DHHC15: DHHC15 palmitoyl transferase (NM_144969), comparison enzyme (protein, UniProt Q96MV8 1-337, looked up)
Palmitoyltransferase ZDHHC15: MRRGWKMALSGGLRCCRRVLSWVPVLVIVLVVLWSYYAYVFELCLVTVLSPAEKVIYLILYHAIFVFFTWTYWKSIFTLPQQPNQKFHLSYTDKERYENEERPEVQKQMLVDMAKKLPVYTRTGSGAVRFCDRCHLIKPDRCHHCSVCAMCVLKMDHHCPWVNNCIGFSNYKFFLQFLAYSVLYCLYIATTVFSYFIKYWRGELPSVRSKFHVLFLLFVACMFFVSLVILFGYHCWLVSRNKTTLEAFCTPVFTSGPEKNGFNLGFIKNIQQVFGDKKKFWLIPIGSSPGDGHSFPMRSMNESQNPLLANEETWEDNEDDNQDYPEGSSSLAVETET
modifications: 10xHis tag
palmitate transfer to Snap25b (in words) (Snap25b [9]): capable of transferring palmitate to a protein substrate such as Snap25b
